In data set [1] the target is NT-3 growth factor receptor (Homo sapiens, UniProt Q16288). In words: Inhibition of recombinant human His-tagged TrkC cytoplasmic domain (510 to 825 residues) expressed in baculovirus using tyr 01 as substrate incubated for 1 hr by Z'-Lyte assay.
Data set [2] relates to SH-SY5Y. In words: Inhibition of BDNF-induced cell migration in human SH-SY5Y cells transfected with TrkB (unknown origin) incubated for 24 hrs by crystal violet staining microscopy based transwell assay. It is filed as functional. The method, boiled down: (§1)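 Transwell migration: 1.5 X 10⁶ SH-SY5Y-TrkB cells in FBS-free medium containing 0, 8, 40 or 200 nM compound went in the top chamber. The bottom chamber held complete medium with or without BDNF 10 ng/mL. After 24 h at 37 °C, cells were methanol-fixed and stained with 0.25% crystal violet, and non-migrated cells were removed. Cells were counted in six random fields at 200X; mean of three independent experiments.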

Data set [3] deals with SH-SY5Y. In words: Inhibition of BDNF-induced cell migration in human SH-SY5Y cells transfected with TrkB (unknown origin) at 8 nM incubated for 24 hrs by crystal violet staining microscopy based transwell assay relative to control. The data set is classed as functional. The method, boiled down: as §1
Data set [4] deals with SH-SY5Y. In words: Inhibition of BDNF-induced cell migration in human SH-SY5Y cells transfected with TrkB (unknown origin) at 40 nM incubated for 24 hrs by crystal violet staining microscopy based transwell assay relative to control. It is filed as functional. In short, it runs like this:
as §1

The target in data set [5] is Tyrosine-protein kinase ABL1 (Homo sapiens, UniProt P00519). In words: Inhibition of recombinant full length human His-tagged ABL1 expressed in baculovirus infected insect cells using tyr 02 as substrate incubated for 2 hr by Z'-Lyte assay.
Tyrosine-protein kinase ABL1, sequence (P00519 whole entry): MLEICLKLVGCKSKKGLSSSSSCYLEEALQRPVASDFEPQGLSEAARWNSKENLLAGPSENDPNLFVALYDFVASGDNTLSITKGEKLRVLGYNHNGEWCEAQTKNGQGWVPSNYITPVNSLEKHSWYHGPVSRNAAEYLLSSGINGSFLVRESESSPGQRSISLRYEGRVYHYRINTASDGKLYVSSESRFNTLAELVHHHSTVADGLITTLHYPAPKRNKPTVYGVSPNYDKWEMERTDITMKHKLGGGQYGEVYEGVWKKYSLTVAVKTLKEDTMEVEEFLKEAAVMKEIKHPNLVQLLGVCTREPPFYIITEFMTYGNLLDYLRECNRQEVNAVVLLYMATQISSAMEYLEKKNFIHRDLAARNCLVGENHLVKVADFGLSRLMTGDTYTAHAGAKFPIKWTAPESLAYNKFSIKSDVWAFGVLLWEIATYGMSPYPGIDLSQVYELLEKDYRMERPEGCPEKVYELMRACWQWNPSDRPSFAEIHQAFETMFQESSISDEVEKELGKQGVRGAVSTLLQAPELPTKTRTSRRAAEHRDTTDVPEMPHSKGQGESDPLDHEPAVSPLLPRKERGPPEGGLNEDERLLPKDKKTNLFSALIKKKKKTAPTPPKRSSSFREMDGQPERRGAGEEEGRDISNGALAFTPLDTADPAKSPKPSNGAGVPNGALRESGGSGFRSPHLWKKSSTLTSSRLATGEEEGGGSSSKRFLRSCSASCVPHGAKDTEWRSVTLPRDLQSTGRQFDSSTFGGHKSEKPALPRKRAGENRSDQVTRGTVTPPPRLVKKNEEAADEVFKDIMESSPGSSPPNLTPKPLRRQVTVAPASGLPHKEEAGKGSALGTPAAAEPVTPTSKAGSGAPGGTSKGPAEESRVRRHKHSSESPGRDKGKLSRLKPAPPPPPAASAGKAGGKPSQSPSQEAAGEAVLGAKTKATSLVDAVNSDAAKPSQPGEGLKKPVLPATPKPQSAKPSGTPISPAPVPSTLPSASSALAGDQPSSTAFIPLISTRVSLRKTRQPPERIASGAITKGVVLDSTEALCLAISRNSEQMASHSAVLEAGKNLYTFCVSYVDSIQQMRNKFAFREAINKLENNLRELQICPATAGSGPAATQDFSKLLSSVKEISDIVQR
Data set [6] has as its system SH-SY5Y. In words: Inhibition of cell migration in human SH-SY5Y cells transfected with TrkB (unknown origin) assessed as reduction in BDNF-induced wound closure at 40 nM incubated for 24 hrs by bright field microscopy relative to control. The data set is classed as functional. The method, boiled down: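 SH-SY5Y-TrkB monolayers were grown to near confluence and scratched with a pipette tip, then washed with PBS. Cells were incubated 24 h in MEM/F-12 with 2% FBS, with or without BDNF 10 ng/mL and with compound. Three random fields were imaged by bright-field microscopy and % wound closure was measured. Run three times, each in triplicate.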

Data set [7] in a line: Plasma concentration in Sprague-Dawley rat at 25 mg/kg, po administered via gavage incubated for 2 hrs by LC/MS-MS analysis. The data set is classed as ADME, organism-based.
The subject of data set [8] is SH-SY5Y. In words: Neurotoxicity in human SH-SY5Y cells assessed as reduction in cell viability incubated for 72 hrs by CCK8 assay. The data set is classed as toxicity, cell-based.
Data set [9] can be described thus: Ratio of drug concentration in brain to blood of Sprague-Dawley rat at 25 mg/kg, po administered via gavage incubated for 0.5 hrs by LC/MS-MS analysis. The data set is classed as ADME, organism-based. The conditions noted are these: brain and blood, read-out: BBR.
Data set [10] concerns SH-SY5Y. In words: Antiproliferative activity against human SH-SY5Y cells transfected with TrkB (unknown origin) assessed as reduction in cell viability incubated for 72 hrs by CCK8 assay. It is filed as functional, cell-based. The method, boiled down: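 SH-SY5Y-TrkB cells (SH-SY5Y stably transfected with pRP-TrkB, kept under 0.5 µg/ml puromycin in 1:1 MEM/F-12 with 10% FBS) seeded at 1500-3000/well, left overnight. Compounds 0.000457–3 µM were then added with or without BDNF 10 ng/ml for 72 h. Read-out by CCK8. IC50 came from concentration-response curve fitting, reported as mean ± SD from at least three independent experiments.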

The structures appear in SMILES notation.

NT-3 growth factor receptor, sequence (Q16288 whole entry, the tested form may be a part): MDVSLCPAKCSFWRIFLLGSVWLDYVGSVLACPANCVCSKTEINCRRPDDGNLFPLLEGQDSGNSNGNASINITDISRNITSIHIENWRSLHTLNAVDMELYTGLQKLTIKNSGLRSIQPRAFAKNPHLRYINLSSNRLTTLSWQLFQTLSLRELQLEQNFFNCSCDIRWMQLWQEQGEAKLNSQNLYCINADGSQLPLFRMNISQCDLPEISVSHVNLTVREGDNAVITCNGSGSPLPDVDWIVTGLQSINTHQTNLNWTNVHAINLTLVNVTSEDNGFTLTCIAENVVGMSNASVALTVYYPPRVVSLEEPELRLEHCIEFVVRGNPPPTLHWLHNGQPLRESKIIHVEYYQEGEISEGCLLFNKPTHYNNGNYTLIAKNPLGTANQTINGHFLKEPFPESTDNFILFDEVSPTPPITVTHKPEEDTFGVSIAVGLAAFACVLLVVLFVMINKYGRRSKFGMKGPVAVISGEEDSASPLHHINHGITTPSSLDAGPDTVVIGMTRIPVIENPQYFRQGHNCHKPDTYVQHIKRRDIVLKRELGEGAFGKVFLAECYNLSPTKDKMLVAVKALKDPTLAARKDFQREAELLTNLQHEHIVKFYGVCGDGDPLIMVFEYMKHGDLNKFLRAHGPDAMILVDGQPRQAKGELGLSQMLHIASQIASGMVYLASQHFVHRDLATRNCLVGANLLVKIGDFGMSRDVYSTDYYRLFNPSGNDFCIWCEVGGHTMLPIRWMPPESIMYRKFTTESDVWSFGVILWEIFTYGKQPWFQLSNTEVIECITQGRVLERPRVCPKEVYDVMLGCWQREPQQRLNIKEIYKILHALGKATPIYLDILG

Regarding `Cc1c(C#Cc2cnc3cnc(-c4ccc(N)cc4)cn23)cccc1C(=O)Nc1cc(CN2CCN(C)CC2)cc(C(C)C)c1`, the IC50 in data set [1] is 2.95 nM; in [5] it was greater than 1000 nM; in the data set on SH-SY5Y [10], 58 nM. For the same compound, the inhibition result with SH-SY5Y [2] was “Dose-dependent effect”. In the data set with SH-SY5Y [3], the inhibition at 0.008 µM amounted to 22.7%. For the same compound, the results for the inhibition at 0.04 µM with SH-SY5Y [4] and with SH-SY5Y [6] were 53.3% and 76.6%, respectively. The concentration at 2 h in [7] was 33.2 ng/mL. Moreover, in the data set on SH-SY5Y [8], the Activity result was “Non-Toxic”. In addition, the Kp at 0.5 h in data set [9] was determined as 6.4.

For the origin of these results see ChEMBL document CHEMBL4351015, “Design, synthesis and biological evaluation of 3-(imidazo[1,2-a]pyrazin-3-ylethynyl)-2-methylbenzamides as potent and selective pan-tropomyosin receptor kinase (TRK) inhibitors” (Eur J Med Chem, 2019).
